pIC50: −log10 of the molar value.
Tests used:
[1] = biological target: Human immunodeficiency virus type 1 reverse transcriptase (Human immunodeficiency virus 1, UniProt Q72547); assay: Inhibitory concentration required to inhibit HIV-RT is determined
[2] = species on record: Rattus norvegicus; assay: Concentration required for irreversible binding to rat liver microsomes in presence of NADPH without GSH; assay type: functional
Method in brief: (§1)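 A tritium-labelled inhibitor was incubated with rat liver microsomes in the presence of NADPH for 4 h. Irreversible covalent binding was read as residual radioactivity bound to microsomal protein, expressed as pmol/mg protein.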

[3] = biological target: T1, RNA-directed RNA polymerase (Hepacivirus hominis, UniProt O39930); assay: Inhibitory concentration required to inhibit HCV RNA dependent RNA polymerase Nonstructural protein 5B in the presence of Mn2+ is determined
[4] = biological target: DNA polymerase I (Escherichia coli, UniProt P00582); assay: Inhibitory concentration required to inhibit Klenow DNA-dependent DNA polymerase
[5] = species on record: Rattus norvegicus; assay: Concentration required for irreversible binding to rat liver microsomes in presence of NADPH with GSH; assay type: functional; method in brief: as §1
[6] = biological target: Human immunodeficiency virus type 1 integrase (Human immunodeficiency virus 1, UniProt Q7ZJM1); assay: Inhibitory concentration required to inhibit HIV-integrase is determined
[7] = biological target: T1, RNA-directed RNA polymerase; assay: Inhibitory concentration required to inhibit HCV RNA dependent RNA polymerase Nonstructural protein 5B in the presence of Mg2+ is determined

Human immunodeficiency virus type 1 integrase, sequence (Q7ZJM1 whole entry): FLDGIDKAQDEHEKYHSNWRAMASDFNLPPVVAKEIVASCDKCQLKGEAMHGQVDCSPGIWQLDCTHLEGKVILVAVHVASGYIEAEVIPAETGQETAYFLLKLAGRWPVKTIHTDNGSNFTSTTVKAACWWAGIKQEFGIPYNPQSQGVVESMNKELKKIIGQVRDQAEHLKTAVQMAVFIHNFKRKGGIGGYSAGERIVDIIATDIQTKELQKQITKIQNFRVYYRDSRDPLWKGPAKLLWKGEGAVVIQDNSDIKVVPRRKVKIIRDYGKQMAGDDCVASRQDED
T1 sequence (O39930 whole entry): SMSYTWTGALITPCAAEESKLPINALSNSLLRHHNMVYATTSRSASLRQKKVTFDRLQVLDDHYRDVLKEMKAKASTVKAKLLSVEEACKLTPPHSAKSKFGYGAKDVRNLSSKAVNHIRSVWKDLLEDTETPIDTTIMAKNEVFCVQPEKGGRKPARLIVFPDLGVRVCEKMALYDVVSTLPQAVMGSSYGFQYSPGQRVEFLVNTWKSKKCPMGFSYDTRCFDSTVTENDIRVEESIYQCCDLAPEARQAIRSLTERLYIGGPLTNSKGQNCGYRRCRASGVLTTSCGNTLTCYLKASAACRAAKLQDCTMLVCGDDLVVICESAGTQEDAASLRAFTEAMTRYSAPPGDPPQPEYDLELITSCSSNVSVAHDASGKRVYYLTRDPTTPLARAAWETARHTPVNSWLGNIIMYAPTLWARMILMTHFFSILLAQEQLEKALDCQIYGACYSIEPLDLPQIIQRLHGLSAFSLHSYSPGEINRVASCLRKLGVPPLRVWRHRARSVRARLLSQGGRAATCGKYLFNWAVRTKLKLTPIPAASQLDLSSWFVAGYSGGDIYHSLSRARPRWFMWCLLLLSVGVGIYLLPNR
DNA polymerase I, sequence (P00582 whole entry): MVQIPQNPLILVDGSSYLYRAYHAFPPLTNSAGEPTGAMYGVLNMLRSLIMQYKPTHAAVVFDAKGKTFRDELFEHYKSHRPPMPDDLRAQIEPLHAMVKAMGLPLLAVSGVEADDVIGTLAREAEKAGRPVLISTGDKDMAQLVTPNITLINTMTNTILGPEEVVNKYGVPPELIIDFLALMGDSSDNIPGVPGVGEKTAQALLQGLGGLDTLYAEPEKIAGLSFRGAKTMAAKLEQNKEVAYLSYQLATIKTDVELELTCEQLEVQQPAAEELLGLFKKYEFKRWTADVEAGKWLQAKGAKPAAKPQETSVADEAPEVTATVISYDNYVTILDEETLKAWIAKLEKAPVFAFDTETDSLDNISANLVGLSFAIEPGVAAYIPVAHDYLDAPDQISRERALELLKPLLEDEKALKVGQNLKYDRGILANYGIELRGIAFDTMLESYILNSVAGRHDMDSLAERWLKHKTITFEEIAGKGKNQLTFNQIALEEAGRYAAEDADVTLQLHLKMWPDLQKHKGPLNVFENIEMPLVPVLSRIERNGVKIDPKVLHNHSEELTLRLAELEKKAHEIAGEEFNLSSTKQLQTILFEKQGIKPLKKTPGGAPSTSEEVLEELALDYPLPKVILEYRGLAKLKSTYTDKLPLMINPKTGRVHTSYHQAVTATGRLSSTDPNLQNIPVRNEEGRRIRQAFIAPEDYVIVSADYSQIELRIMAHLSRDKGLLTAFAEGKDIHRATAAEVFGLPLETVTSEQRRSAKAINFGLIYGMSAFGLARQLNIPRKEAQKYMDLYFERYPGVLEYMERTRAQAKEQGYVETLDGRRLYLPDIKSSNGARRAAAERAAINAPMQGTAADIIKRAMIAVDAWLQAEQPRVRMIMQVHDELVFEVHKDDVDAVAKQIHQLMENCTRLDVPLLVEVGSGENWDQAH

pIC50 [1] | Activity [2] | pIC50 [3] | pIC50 [4] | Activity [5] | pIC50 [6] | SMILES | pIC50 [7]
< 4.00 | < 2 pmol/mg | 5.64 | < 4.00 | < 2 pmol/mg | < 4.30 | O=C(O)c1nc(-c2ccccc2)nc(O)c1O | –
4.64 | – | 5.85 | < 4.00 | – | < 4.30 | O=C(O)c1nc(-c2ccc(Cl)cc2)[nH]c(=O)c1O | 4.54
< 4.00 | – | 6.22 | < 4.00 | – | < 4.30 | O=C(O)c1nc(-c2cccc(O)c2)nc(O)c1O | 5.24
– | – | 6.00 | – | – | – | Cn1c(-c2cccc(O)c2)nc(C(=O)O)c(O)c1=O | 5.22
< 4.00 | – | 6.00 | < 4.00 | – | < 4.30 | O=C(O)c1nc(-c2cccc(OCc3ccccc3)c2)[nH]c(=O)c1O | 4.82

Second part, the compound before the results:

SMILES | pIC50 [1] | Activity [2] | pIC50 [3] | pIC50 [4] | Activity [5] | pIC50 [6] | pIC50 [7]
O=C(O)C(=O)/C=C(\O)c1ccccc1 | – | > 400 pmol/mg | – | – | > 400 pmol/mg | – | –
COC(=O)c1nc(-c2ccc(Cl)cc2)[nH]c(=O)c1O | – | – | 4.52 | – | – | – | < 4.00
O=c1[nH]c(-c2cccc(O)c2)ncc1O | – | – | < 4.30 | – | – | – | < 4.30
COc1nc(-c2cccc(O)c2)nc(C(=O)O)c1O | – | – | < 4.30 | – | – | – | < 4.30
COc1c(C(=O)O)nc(-c2ccc(Cl)cc2)[nH]c1=O | – | – | < 4.30 | – | – | – | < 4.30
